Screening data deposited in PubChem BioAssay by Johns Hopkins Ion Channel Center.
RGS4 block – inhibitors of human RGS4; AID 463165; 310,000 tested, 0.45% active; P49798; B-score at 10 µM; HEK293 M3R/RGS4 inducible, Fluo-4 calcium flux; hits give high values; triggered by carbachol at its EC20;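 active means B-score, a plate-corrected calcium signal, over three deviations above library mean, with baseline fluorescence within five deviations of library mean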;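 further: RGS4 expression induced by doxycycline in cells with stable M3 receptor; B-score is computed from the integrated fluorescence ratio over baseline after carbachol; higher B-score means a larger calcium signal and so more RGS4 inhibition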
Target sequence (P49798 whole entry, looked up): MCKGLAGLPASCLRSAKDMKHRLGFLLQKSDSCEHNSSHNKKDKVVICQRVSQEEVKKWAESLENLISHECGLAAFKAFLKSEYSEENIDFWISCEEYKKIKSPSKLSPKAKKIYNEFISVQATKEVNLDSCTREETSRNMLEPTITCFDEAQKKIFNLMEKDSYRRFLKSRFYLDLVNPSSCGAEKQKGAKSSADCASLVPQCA
MrgX1 antag – blocks BAM8-22 activation of human MrgX1 receptor | Q96LB2 | MRGX1-HEK293 calcium flux, Fluo-4, BAM8-22 antagonism; hits give low values | B-score at 10 µM | 310,000 tested, 1.3% active | AID 588676;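 active means calcium-response B-score plate-corrected more than 3 library SD below zero, starting fluorescence within 5 deviations, no agonist response on first addition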;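 further: peak minus trough fluorescence over baseline after final BAM8-22 challenge near maximal dose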
Target sequence (Q96LB2 whole entry, looked up): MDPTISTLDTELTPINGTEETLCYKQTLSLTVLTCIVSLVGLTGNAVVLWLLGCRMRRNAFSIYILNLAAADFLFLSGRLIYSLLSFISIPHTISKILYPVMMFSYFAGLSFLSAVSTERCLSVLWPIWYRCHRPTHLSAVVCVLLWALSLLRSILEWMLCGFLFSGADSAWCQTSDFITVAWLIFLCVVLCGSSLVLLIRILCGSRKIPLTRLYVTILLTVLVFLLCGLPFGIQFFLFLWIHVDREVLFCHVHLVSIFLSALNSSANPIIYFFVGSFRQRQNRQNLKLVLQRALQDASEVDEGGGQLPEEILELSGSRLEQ
MrgX1 agonist – agonists of human MrgX1 receptor; MrgX1-HEK293 cells, Fluo-4 calcium fluorescence, agonist mode; hits give high values; B-score at 10 µM; 310,000 tested, 0.44% active; AID 588627; Q96LB2;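 active means calcium response B-score plate-corrected fluorescence ratio at least 3 library SD, with starting fluorescence B-score inside 5 SD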
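Material – MrgX1-expressing HEK293 cells · Input – 15,000 cells seeded per well · Dosing – compound as first of three additions · Times – overnight seeding, then 1 h dark dye loading · Measured by – kinetic Fluo-4 NW fluorescence of intracellular calcium · Read-out – B-scored fluorescence response ratio · Benchmarks – positive and negative control wells on each plate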
RGS4 act – potentiators or activators of RGS4; 310,000 tested, 0.92% active; AID 463111; B-score at 10 µM; HEK293 M3R/inducible RGS4, carbachol calcium flux Fluo4; hits give low values;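 active means B-score of the integrated calcium signal more than 4 SD below the library mean, with starting fluorescence not abnormally high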;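 further: negative B-score means reduced calcium response which marks RGS4 activation or potentiation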
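test system = HEK293 cells with stable M3R and inducible RGS4 | schedule = recording 10 s baseline at 1 Hz, 100 s post-agonist | technique = Fluo4-AM (2 µM) calcium-flux fluorescence, kinetic read | measure = Agonist-evoked peak-minus-minimum fluorescence over baseline, integrated ratio, B score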
MrgX1 allo act – allosterically activates human MrgX1 receptor signaling. MrgX1-HEK293, Fluo-4 calcium flux, FDSS; hits give high values. Q96LB2. 310,000 tested, 0.63% active. B-score at 10 µM. AID 588675;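 active means plate-corrected calcium response at least 3 library SD above typical, normal starting fluorescence, not activating the receptor alone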;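 further: compound read alongside a low EC10 to EC30 dose of BAM8-22 agonist; peak minus trough fluorescence over baseline measured at the second addition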
MrgX1 antag conf – human MrgX1 receptor antagonism, re-confirmation screen; shares compounds with MrgX1 antag; MrgX1-HEK293, BAM8-22 calcium flux, Fluo-4; hits give low values; remaining BAM8-22 calcium response % of control (hits give low values), % at 10 µM; 2,300 tested, 19% active;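 active means remaining agonist calcium response no higher than 100% minus 3 SD of agonist-only control wells, with starting fluorescence near control levels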;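 further: agonist BAM8-22 given at a near maximal EC90 to ECmax level; peak minus minimum fluorescence divided by baseline after agonist addition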
HEK293 Ca flux – MrgX1 antagonist counter-screen hit in parental HEK293 cells; shares compounds with MrgX1 antag; Fluo-4 calcium fluorescence, FDSS; fluorescence ratio F(max-min)/F0 at 10 µM; 4,000 tested, 2% active; AID 624111;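 active means duplicate-averaged calcium fluorescence ratio at least three times the standard deviation of buffer wells, a nonspecific response in parental cells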
HEK293 Ca counter – counter-screen for MrgX1 allosteric activators: effect in parental HEK293 cells; shares compounds with MrgX1 antag; parental HEK293 calcium flux, Fluo-4 fluorescence ratio; hits give high values; fluorescence ratio F(max-min)/F0 at 10 µM; 4,000 tested, 0.4% active; AID 624114;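 active means calcium fluorescence ratio, averaged over duplicates, at least 3 SD of the buffer-well ratio, meaning a nonspecific response in receptor-free cells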;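 further: untransfected parental HEK293 lacking MrgX1 used as counterscreen for MrgX1 allosteric activators; fluorescence change taken during the second addition on a kinetic imager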
HEK293 Ca cntr2 – MrgX1 activator counter-screen hit in parental HEK293 cells | fluorescence ratio F(max-min)/F0 at 10 µM | 4,000 tested, 8.7% active | shares compounds with MrgX1 antag | AID 624115 | Fluo-4 calcium fluorescence (FDSS); hits give high values;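 active means calcium fluorescence ratio at least three times the spread of buffer wells, meaning a non-specific response in parental cells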
* hit, by the source's call; i = inactive; · = no result given. Most compounds without a hit are left out; they make up all but 3.5% or so of the library.

SMILES	RGS4 block	MrgX1 antag	MrgX1 agonist	RGS4 act	MrgX1 allo act	MrgX1 antag conf	HEK293 Ca flux	HEK293 Ca counter	HEK293 Ca cntr2
Cc1c(NC(=S)NC(=O)c2sc3ccccc3c2Cl)cccc1C(=O)O	i	i	i	i	i	·	·	·	·
CCc1ccccc1OCC(=O)Nc1ccc(S(N)(=O)=O)cc1	i	i	i	i	i	·	·	·	·
COc1ccc(N2CCN(C(=O)Cn3nnc(-c4cccs4)n3)CC2)cc1	i	-5.2*	i	i	i	i	i	i	i
COc1ccc(OC)c(-n2c(SCC(N)=O)nnc2-c2c[nH]c3ccccc23)c1	i	-6.7*	i	i	i	i	i	i	i
Cc1ccc2[nH]c(=O)c(C(c3nnnn3Cc3ccccc3)N3CCc4ccccc43)cc2c1 (stereo not drawn)	i	i	i	i	i	·	·	·	·
CCN(CC(=O)Nc1ccc2c(c1)OCCO2)c1nc(-c2cccnc2)nc2ccccc12	i	-11*	i	i	i	i	i	i	i
O=C(c1nc2ccc(Cl)cn2c1CN1CCC(O)CC1)N1CCc2ccccc2C1	i	-5.5*	i	i	i	i	i	i	i
CC(C)n1c(NCc2cc(Cl)ccc2O)nc2ccccc21	i	-7.1*	i	i	i	i	i	i	i
Cc1[nH]c2ccc(C(=O)OC(C)C(=O)NC3(C#N)CCCCC3)cc2c1C (stereo not drawn)	i	-6*	i	i	i	i	i	i	i
O=C(NC1CCCC1)C(c1cccnc1)N(C(=O)c1csnn1)c1ccccc1 (stereo not drawn)	i	i	i	i	i	·	·	·	·
O=C(c1cc(-c2ccncc2)nc2ccccc12)N1CCN(c2ccccc2O)CC1	i	i	i	i	i	·	·	·	·
O=C(Oc1ccc(Cl)c2cccnc12)N1CCOCC1	i	i	i	i	i	·	·	·	·
Cc1ccc(C)c(NC(=S)NC(NC(=O)N(C)C)C(Cl)(Cl)Cl)c1 (stereo not drawn)	i	i	i	i	i	·	·	·	·
COc1ccc(-c2[nH]ncc2CN2CCCO2)cc1F	i	i	i	i	i	·	·	·	·
Cc1ccc(C(=O)NCC(=O)OCC(=O)Nc2ccc3[nH]c(=O)[nH]c3c2)cc1	i	i	i	i	i	·	·	·	·
O=C(Nc1cnccn1)c1ccc(F)cc1Cl	i	i	i	i	i	·	·	·	·
O=C(c1cc(-c2ccc(Cl)cc2Cl)on1)N1CCCCCC1	i	-5.3*	i	i	i	i	i	i	i
c1ccc(CCN2CCN=C2Nc2ccccc2)cc1	i	i	i	i	i	·	·	·	·
C[C@H](Nc1ncnc2sc3c(c12)CCC3)C(=O)O	i	i	i	i	i	·	·	·	·
Cc1cc(C(=O)Nc2c(F)c(F)c(F)c(F)c2F)n(-c2ccccc2)n1	i	i	i	i	i	·	·	·	·
Cc1ccc2oc(C(=O)Nc3nnc(C)s3)c(C)c2c1	i	-4.7*	i	i	i	i	i	i	i
CC1Cc2ccccc2N1C(=O)CSc1nnc(Cn2nnc3ccccc32)n1C (stereo not drawn)	i	-6.9*	i	i	i	i	i	i	i
COC(=O)C1CSc2[nH]c(=O)sc2C1c1ccccc1 (stereo not drawn)	i	-5.7*	i	i	i	i	i	i	i
COc1cc(NC(=O)c2ccc(Cl)cc2)c(Cl)cc1NC(=O)c1cccnc1	i	i	i	i	i	·	·	·	·
CCN1CCN(c2ncnc3c2nnn3Cc2ccccc2)CC1	i	-4.6*	i	i	i	i	i	i	i
SMILES	RGS4 block	MrgX1 antag	MrgX1 agonist	RGS4 act	MrgX1 allo act	MrgX1 antag conf	HEK293 Ca flux	HEK293 Ca counter	HEK293 Ca cntr2
CCCC(C)C(=O)Nc1ncc(S(=O)(=O)c2ccc([N+](=O)[O-])cc2)s1 (stereo not drawn)	i	i	i	i	i	·	·	·	·
Cc1nnc2ccc(-c3cccc(NS(=O)(=O)c4ccccc4Cl)c3)nn12	i	i	i	i	i	·	·	·	·
N#CCSc1nnc(-c2ccc3c(c2)OCO3)o1	i	i	i	i	i	·	·	·	·
CCCCNc1nc(CC(C)=O)ns1	i	-6.6*	i	i	i	i	i	i	i
CCOC(=O)N1CCN(C(=O)C2CCN(Cc3nc(-c4ccccc4C)oc3C)CC2)CC1	i	-4.8*	i	i	i	i	i	i	i
C=CCn1c(O)c(CN2CCOCC2)c(C)c(C#N)c1=O	i	-6.4*	i	i	i	i	i	i	i
CCOc1ccc(N(CC(=O)NCc2ccc(F)cc2)C(=O)CCC(=O)Nc2nccs2)cc1	i	i	i	i	i	·	·	·	·
O=C1CCN(S(=O)(=O)c2ccc(Cl)cc2)CCN1	i	-4.6*	i	i	i	84%*	i	i	i
CCCCC(=O)NC(=S)Nc1cccc(NC(=O)CC)c1	i	i	i	i	i	·	·	·	·
CCCN(CCO)C1CCN(CCc2ccccc2)CC1	i	i	i	i	i	·	·	·	·
Cn1cc(CNC(=O)C2CCC(=O)N(Cc3ccccc3F)C2)cn1 (stereo not drawn)	i	-4.7*	i	i	i	i	i	i	i
Cc1oc2cc3oc(=O)cc(C)c3cc2c1C	i	i	i	i	i	·	·	·	·
CCOC(=O)c1sc(N=NC2=C(O)CC(C)(C)CC2=O)c(C(=O)OCC)c1C	i	i	i	i	i	·	·	·	·
O=S(=O)(c1cccc2cccnc12)N1CCCCC1	i	i	i	i	i	·	·	·	·
